# Screens as filed in PubChem.
# V-ATPase pHluor: regulators of yeast V-ATPase proton pumping, primary screen, pHLuorin cytosolic pH fluorescence | response, % at 10 µM | hit rate 0.37% among 350,000 | S. cerevisiae; in the data active = response mostly above about 7.3%, no sharp cut-off; inactive = mostly below about 5.4%; note: actives read high
# pCIP destab: p/CIP-EGFP fusion destabilizers, primary screen, fluorescence, F442A cells. Q05BA5. hit rate 0.01% among 290,000. decrease of EGFP signal, % at 10 µM. AID 1984, 2009. 16 h;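 active = EGFP signal decrease of at least 30% at 10 µM or well 3 SD below plate mean, unless failing retest; inactive = the rest, including hits failing retest or dose response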
# Cl transport mod: KCC2 cotransporter modulators, thallium flux, primary screen, cell-based, HEK293 KCC2, FluoZin-2 fluorescence, MLSMR | Solute carrier family 12 member 5 (Homo sapiens), Q9H2X9 | hit rate 2.2% among 190,000 | AID 1456, 2008 | B-score of Tl+ flux slope (higher = more flux/activation; lower = inhibition) at 10 µM | KCC2 cells, thallium flux FluoZin-2 fluorescence;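 active = thallium flux slope and its plate-corrected score both differing from the plate sample mean at a set confidence after two filtering rounds, in either direction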;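 note: slope of fluorescence scaled to starting intensity during 10 to 20 s after thallium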
# Dynein cargo inh: inhibitors of GR-EGFP nuclear translocation, primary screen, dynein cargo transport inhibitor project, imaging, high-content, 3617.4 mouse cells. hit rate 0.47% among 220,000. test concentration mostly 20 µM; stimulated with dexamethasone, 1 µM; active compounds read low. z-score, hits read low;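 active = plate z-score of nuclear minus cytoplasmic receptor signal below a set negative limit, without overly bright fluorescence or cell loss, cut at about -3.5 in these data, passing the limit was not always enough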;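 note: z-score of nuclear minus cytoplasmic ring GR-EGFP intensity difference per well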
#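 Also added – dexamethasone, 1.0 µM final · Buffer or medium – tet-free, stripped-serum medium · Schedule – induction 48 h, compound 1 h, agonist 30 min · Detection – formaldehyde fixation, Hoechst nuclear stain, 10x automated fluorescence imaging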
# ABCB6 inh 2: ABCB6 transporter inhibitors, primary screen, K562-ABCB6 cells, flow cytometry, MLPCN library. K562-ABCB6 porphyrin accumulation, 1 h; active compounds read low. fluorescence ratio to DMSO, % at 10 µM. hit rate 0.19% among 360,000. ATP-binding cassette sub-family B member 6 (Homo sapiens), Q9NP58;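 active = fluorescence ratio to DMSO below 75%, the collection mean minus 3 SD; inconclusive = too few cells collected in the well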;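 note: signal is porphyrin accumulated inside mitochondria; 100% equals median channel fluorescence of DMSO control wells; lower ratio means ABCB6 inhibition with less porphyrin fluorescence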
# Target sequence (Q9NP58 whole entry, looked up): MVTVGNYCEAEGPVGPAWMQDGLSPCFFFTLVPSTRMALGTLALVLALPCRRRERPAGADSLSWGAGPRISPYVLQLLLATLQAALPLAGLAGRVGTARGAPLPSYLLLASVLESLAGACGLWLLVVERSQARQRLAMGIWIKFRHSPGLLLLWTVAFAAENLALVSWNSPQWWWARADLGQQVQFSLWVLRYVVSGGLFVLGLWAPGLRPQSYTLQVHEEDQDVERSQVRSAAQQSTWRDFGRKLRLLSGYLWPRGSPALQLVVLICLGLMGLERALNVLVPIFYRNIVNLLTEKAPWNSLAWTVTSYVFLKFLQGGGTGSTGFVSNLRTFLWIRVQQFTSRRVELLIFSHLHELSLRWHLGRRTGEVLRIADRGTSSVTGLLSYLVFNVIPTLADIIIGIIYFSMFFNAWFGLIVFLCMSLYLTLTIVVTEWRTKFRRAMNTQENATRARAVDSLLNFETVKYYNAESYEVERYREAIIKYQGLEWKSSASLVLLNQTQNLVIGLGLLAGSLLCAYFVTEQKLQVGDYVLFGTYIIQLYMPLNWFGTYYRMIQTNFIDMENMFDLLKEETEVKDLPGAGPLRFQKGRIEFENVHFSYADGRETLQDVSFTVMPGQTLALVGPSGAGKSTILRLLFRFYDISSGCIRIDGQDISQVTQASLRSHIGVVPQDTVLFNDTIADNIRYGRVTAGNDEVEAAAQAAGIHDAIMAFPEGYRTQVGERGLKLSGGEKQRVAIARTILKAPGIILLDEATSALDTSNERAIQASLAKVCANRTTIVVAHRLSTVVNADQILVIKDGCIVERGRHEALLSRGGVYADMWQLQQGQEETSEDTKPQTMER
# KCC2 secondary: KCC2 modulators in sodium-free buffer, confirmation, cell-based, HEK293 KCC2, thallium flux, secondary assay; shares compounds with Cl transport mod; FluoZin2 fluorescence; active compounds read high; normalised thallium flux (F/F0 slope) at 10 µM; hit rate 15% among 3,700; AID 1713, 2009;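 active = thallium flux slope above the same plate's solvent-only control mean plus 3 SD; inconclusive = the two replicate wells disagree; inactive = no significant difference from solvent-only control wells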
# KCC2 bumet counter: thallium flux persisting under bumetanide in KCC2 cells, confirmation, counter-screen for KCC2 modulator project, cell-based, HEK293 KCC2, FluoZin2, secondary assay 3. shares compounds with Cl transport mod. HEK293-KCC2 + bumetanide/ouabain; active compounds read high. normalized thallium flux at 10 µM. hit rate 49% among 3,700. AID 1714, 2009;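 active = thallium entry rate above the same plate's blocked-transporter control wells by more than 3 SD; inconclusive = the two repeat wells disagree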;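 note: raw slope of fluorescence over initial fluorescence between 10 and 20 s after thallium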
# KCC2 sec2: KCC2 modulators without ouabain present, confirmation, cell-based, HEK293 KCC2, thallium flux, FluoZin2, secondary assay 2 | thallium flux FluoZin2 fluorescence; actives lie on both sides; F/F0 rise rate, 10–20 s post-thallium | shares compounds with Cl transport mod | hit rate 23% among 3,700 | normalized thallium flux at 10 µM | AID 1715, 2009;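 active = thallium flux slope more than 3 SD above or below the plate's solvent-only control mean, mostly below; inconclusive = the two repeat wells disagreed; inactive = no significant shift from solvent-only controls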;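 note: raw slope with 0.1% DMSO as baseline and bumetanide as block control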
# HEK counter1: thallium flux modulation in parental HEK cells, confirmation, counter-screen for KCC2 modulator project, cell-based, counterscreen 1. shares compounds with Cl transport mod. thallium flux rate (normalised fluorescence) at 10 µM. hit rate 46% among 3,700. HEK293 parental cells, thallium flux FluoZin2, ouabain; baseline-ratio fluorescence slope, 10–20 s after thallium. AID 1716, 2009;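 active = thallium flux rate significantly above the same plate's solvent-only control wells, beyond their mean plus 3 SD; inconclusive = the two replicate wells gave conflicting results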
# KCC2 ouabain: KCC2 inhibitors and activators, ouabain retest, confirmation, HEK-KCC2 cells | raw Tl+ flux slope (below DMSO = inhibition, above = activation) at 10 µM | HEK293-KCC2, thallium flux FluoZin2 fluorescence; bidirectional: low = inhibitor, high = activator | AID 1717, 2009 | hit rate 48% among 3,700 | shares compounds with Cl transport mod;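 active = thallium flux slope beyond 3 SD from same-plate DMSO control mean in most replicates, usually higher, sometimes lower; inconclusive = repeat tests gave conflicting results; inactive = no significant difference from controls in most replicates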;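 note: slope of initial-normalized fluorescence between seconds 10 and 20 after thallium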
# HEK293 Tl flux2: native HEK Tl+ uptake effects, second counter-screen – HEK cells, counterscreen 2, counter-screen for KCC2 modulator project, confirmation; shares compounds with Cl transport mod; HEK293 parental, thallium flux FluoZin-2 fluorescence slope; thallium flux slope at 10 µM; hit rate 33% among 3,700; AID 1718, 2009;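 active = thallium flux slope above the same plate's solvent-control mean plus 3 SD in both duplicate wells; inconclusive = duplicate wells that disagreed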;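 note: run without ouabain in cells lacking the KCC2 cotransporter; slope of fluorescence scaled to its starting value between 10 and 20 s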
# Active calls of the source: *; u = inconclusive; x = no result shown. The full list was thinned out, with hits kept by preference.
SMILES,V-ATPase pHluor,pCIP destab,Cl transport mod,Dynein cargo inh,ABCB6 inh 2,KCC2 secondary,KCC2 bumet counter,KCC2 sec2,HEK counter1,KCC2 ouabain,HEK293 Tl flux2
CCCC(=O)NC(=S)Nc1ccc(NC(=O)C(C)C)c(OC)c1,2.3,-4.4,0.694,0.624,98.0,x,x,x,x,x,x
Cc1cnc(NC(=O)CSc2nnc(Cc3ccccc3)o2)s1,-0.8,4.6,-4.44*,-0.489,102.0,0.00741,0.00513,0.0212*,0.00809,u,0.0109
N#Cc1cc2c([nH]c1=S)CCCCCC2,1.5,-0.4,6.44*,-0.37,97.0,0.0128*,0.0216*,0.03,0.0134*,u,u
COc1cccc(/C=N/Nc2snc(SC)c2C#N)c1O,7.3,-8.3,31.5*,-0.546,96.0,0.0229*,0.0822*,0.0376,0.0392*,0.0554*,0.0143*
COC(=O)[C@]1(C)N[C@H](CN(C)S(=O)(=O)c2ccc(OC(F)(F)F)cc2)[C@@H]2C(=O)N(C)C(=O)[C@@H]21,2.6,x,x,x,100.0,x,x,x,x,x,x
Cc1ccc(-n2c(CNc3ccc(C)c(Cl)c3)n[nH]c2=S)cc1,-4.0,5.9,3.46*,1.73,98.0,0.00938,0.0844*,0.0319,0.0111*,0.0277,u
CC(=O)c1sc(-c2ccc(F)cc2)cc1NS(=O)(=O)c1ccccc1,-9.4,-6.9,9.05*,-0.732,94.0,0.00888,0.0158*,0.0333,0.0153*,u,u
Cc1ccsc1C(=O)NN=C1CCCCCC1,-6.0,-3.2,x,x,100.0,x,x,x,x,x,x
NC(=O)C1CCN(CC(=O)c2c[nH]c3ccc(F)cc23)CC1,-1.4,-13.7,1.01,0.353,98.0,x,x,x,x,x,x
COc1cc(NC(=O)C2CCN(S(=O)(=O)c3ccc4[nH]c(=O)oc4c3)CC2)cc(OC)c1,-6.6,-12.9,x,x,103.0,x,x,x,x,x,x
CC(C)C[C@@H]1CC2=C(C(=O)OC(C)(C)O2)[C@H](CCc2ccccc2)O1,x,x,x,x,95.0,x,x,x,x,x,x
Cc1cccc(/C=N/NC(=O)C(C)Nc2cccc3ccccc23)n1 (stereo not given),-1.1,0.2,x,-0.511,108.0,0.00833,0.00549,0.0313,0.00431,0.0183,0.0115
CCOc1ncccc1C(=O)OCC(=O)c1ccc(Br)s1,0.9,x,x,x,98.0,x,x,x,x,x,x
C=C(C)c1cccc(C(C)(C)NC(=O)N2CCC(C(N)=O)CC2)c1,-0.6,11.5,-3.19*,-0.162,104.0,0.00658,u,0.0336,0.00805,0.0193,0.0117
O=c1cc(-c2ccccc2)[nH]n1-c1nc2ccccc2s1,1.3,12.2,14.1*,0.49,98.0,0.0082,0.0367*,u,0.025*,0.0402*,0.0166*
C=CCNc1oc(COc2ccc(C)cc2)nc1C#N,-2.5,8.0,x,-1.2,96.0,0.008,0.00531,0.0321,0.00744,u,0.0107
COc1ccc(C(=O)N/N=C/c2sc(N3CCOCC3)nc2-c2ccccc2)cc1OC,5.5,-5.2,-1.48,-1.49,92.0,x,x,x,x,x,x
CC(=O)Nc1ccc(-c2ccnc3c2CC(C(=O)Nc2ccc4c(c2)OCO4)O3)cc1 (stereo not given),x,x,x,x,101.0,x,x,x,x,x,x
Cc1nc2c(ccc3nc(NC(=O)Cc4ccccc4)sc32)s1,-0.7,-4.8,-2.03,0.153,98.0,x,x,x,x,x,x
O=C(O)CC/C(=C/c1cccc(NC(=O)c2ccccc2Cl)c1)c1nc2ccccc2s1,0.2,x,x,x,98.0,x,x,x,x,x,x
C=C(C)c1cccc(C(C)(C)NC(=O)N2CCCC(C(N)=O)C2)c1 (stereo not given),-3.3,2.2,1.35,1.08,92.0,x,x,x,x,x,x
COc1ccc(-c2coc3cc(O)cc(O)c3c2=O)cc1,4.7,-6.7,-5.17,-0.607,105.0,u,0.00625,0.0282,0.00695,0.016*,u
COc1ccccc1CN(Cc1cc2cc(C)ccc2[nH]c1=O)Cc1nnnn1CC1CCCO1 (stereo not given),-3.0,-18.2,-1.69,4.8,92.0,x,x,x,x,x,x
CCN(CC)/C(Sc1ccccc1)=C(/C(Cl)=C(Cl)Cl)[N+](=O)[O-],5.1,2.3,-1.41,-1.9,97.0,x,x,x,x,x,x
O=c1[nH]nc(Sc2ncnc3sccc23)n1CCc1ccccc1,-0.6,-8.1,-3.22*,-0.974,98.0,0.00958,0.0072,0.0314,0.0039,0.0186,0.0116
SMILES,V-ATPase pHluor,pCIP destab,Cl transport mod,Dynein cargo inh,ABCB6 inh 2,KCC2 secondary,KCC2 bumet counter,KCC2 sec2,HEK counter1,KCC2 ouabain,HEK293 Tl flux2
Cc1ccc(OCC(=O)NNC(=O)CSc2ncnc3sc(C)c(C)c23)cc1,-2.7,-8.8,12.6*,-0.743,97.0,0.0117,0.0157*,0.035,0.02*,0.0287*,0.0132*
Cc1nn(-c2ccccc2)c2sc(C(=O)O)cc12,0.6,-9.5,-1.26,0.431,91.0,x,x,x,x,x,x
COC(=O)[C@@H](NC(=O)O[C@@H]1C(=O)c2cc(Br)ccc2O[C@H]1c1cccc(OC)c1)C(C)C,x,7.4,9.3*,-1.22,x,0.00635,0.0127*,0.0299,0.0148*,u,u
O=Nc1c(O)n(Cc2cccc(C(F)(F)F)c2)c2ccccc12,-5.2,-16.8,0.938,-0.802,94.0,x,x,x,x,x,x
S=C(Nc1ccccc1)Nc1cccc(Br)c1,-2.1,5.7,1.3,-0.11,102.0,x,x,x,x,x,x
Cc1cc(O)c(/C=N/OCc2ccc(Cl)cc2Cl)c(=O)o1,0.2,-2.5,0.0192,0.282,104.0,x,x,x,x,x,x
